SF-1 act: SF-1 (human) activation; Q13285; CHO-K1 Gal4-SF-1 LBD luciferase reporter; % increase over DMSO SF-1-specific signal; activation, % at 10 µM; actives 1.9% (n = 65,000);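 active means activation above the mean activation of all tested compounds plus 3 SD, cut at about 50% in these data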
Target sequence (Q13285 whole entry, looked up, the tested form may be a part): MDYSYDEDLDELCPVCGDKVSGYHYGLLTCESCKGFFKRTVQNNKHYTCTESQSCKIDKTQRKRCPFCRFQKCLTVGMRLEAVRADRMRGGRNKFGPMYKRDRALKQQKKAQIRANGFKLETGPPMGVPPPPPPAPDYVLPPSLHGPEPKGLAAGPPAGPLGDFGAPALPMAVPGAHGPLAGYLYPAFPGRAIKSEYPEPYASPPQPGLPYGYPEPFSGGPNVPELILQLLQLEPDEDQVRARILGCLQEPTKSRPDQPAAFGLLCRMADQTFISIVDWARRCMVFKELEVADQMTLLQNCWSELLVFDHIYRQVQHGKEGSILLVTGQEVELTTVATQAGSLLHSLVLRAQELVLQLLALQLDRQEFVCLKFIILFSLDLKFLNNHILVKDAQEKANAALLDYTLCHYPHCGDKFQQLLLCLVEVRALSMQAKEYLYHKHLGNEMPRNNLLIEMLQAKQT
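Assay system: CHO-K1 cells co-transfected with Gal4 DBD–human SF-1 LBD, 5xGal4 luciferase reporter / Input: 4,000 cells per well / Incubation: 20 h compound exposure at 37 °C after 1 h cell settling / Detection: SteadyLite luciferase luminescence / Control set: DMSO negative control and −SF1 background wells / Replication: one test per compound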
ERb SRC1 inh: blocks coactivator binding to human estrogen receptor beta | actives 1.3% (n = 86,000) | inhibition, % at 25.6 µM | Q92731 | TR-FRET ER-beta LBD / SRC1-Cy5 peptide binding; receptor agonist-loaded with 1 µM estradiol | AID 633;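 active means compounds whose percent inhibition of the receptor-coactivator binding signal exceeds about 50% in the single-dose screen, limit read from the data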;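 further: 0% = receptor plus peptide wells without compound and 100% = peptide-only wells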
BAP1 block: blocks human BAP1 ubiquitin-AMC hydrolysis | actives 0.48% (n = 72,000) | recombinant BAP1, Ub-AMC hydrolysis fluorescence kinetic; active compounds read low | AID 436 | calls only at 20 µM | Q92560;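 active means activity remaining at or below 50% of control, provided the compound also passes the data quality filters; inactive means the rest, including low values that fail the filters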;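 further: 100% = DMSO wells rate and 0% = substrate alone blank rate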
RORa activator: activators of human nuclear receptor RORA; CHO-K1 Gal4-RORA LBD luciferase reporter, luminescence; percent increase over mock-subtracted basal signal; activation, % at 10 µM; actives 1.5% (n = 65,000);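 active means activation above the mean of all tested compounds plus 3 SD, cut at about 49% in these data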;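 further: 0% = DMSO-treated RORA cells and 100% = added signal equal to DMSO minus mock-transfected cells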
ERa SRC1 pot: enhances coactivator binding to human estrogen receptor alpha | coactivator binding (% of control), % at 25.6 µM | actives 1.3% (n = 86,000) | TR-FRET ERalpha-LBD/SRC-Cy5 coactivator binding, 2 h; 100 = basal binding, no effect; in the data active means activity above about 200%;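 further: binding measured in presence of low estradiol as agonist stimulus; 0% = peptide alone without receptor and 100% = receptor with peptide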
ERa SRC1 inh: blocks coactivator binding to human estrogen receptor alpha; P03372; TR-FRET ER-alpha LBD / SRC-1 peptide, estradiol-bound; inhibition, % at 25.6 µM; actives 1.7% (n = 86,000); AID 629; in the data active means inhibition above about 50%;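 further: 0% = receptor plus peptide control and 100% = peptide only without receptor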
* marks the source's active call; other numbers are inactive results; i = inactive; / = no result given; + = active, no number; [ ] = dose if it differs, or a comment. A selection: hits, their analogues and other compounds. The true share with any hit is near 5.1%.

SMILES	SF-1 act	ERb SRC1 inh	BAP1 block	RORa activator	ERa SRC1 pot	ERa SRC1 inh
CCCCCOC(=O)C1=C(C)NC2=C(C(=O)CC(C)(C)C2)C1c1ccc(O)c(OC)c1 (configuration not stated)	/	/	i	/	/	/
O=C(CCCn1c(=S)[nH]c2cc3c(cc2c1=O)OCO3)N1CCN(c2ccccc2F)CC1	-12	7	i	9	110	2
COc1ccc(-c2nnc(-c3cc4c(ccc5ccccc54)oc3=O)o2)cc1	/	20	/	/	120	52*
O=C(Oc1cccc(-n2cnnn2)c1)C1CCCCC1	18	-7	i	-8	117	-6
CCOC(=O)C1CCN(C(=O)C2CCN(c3nc4ccc(OC)cc4s3)CC2)CC1	0	91*[fluorescence artefact?]	/	-16	105	-6
Cc1cc(C)c2cc(CN(CCO)C(=O)Nc3ccc(Cl)cc3)c(=O)[nH]c2c1	-23	-13	i	1	232*	-19
Oc1cc(O)cc(/C=C/c2ccc(O)c(O)c2)c1	/	/	+	/	/	/
COC(=O)c1sc2ccccc2c1NC(=O)c1ccc(S(=O)(=O)N2CC(C)OC(C)C2)cc1 (configuration not stated)	/	/	i	/	/	/
CC[n+]1c(C=C2C=C(C)CC(C)(C)C2)oc2ccccc21	/	/	i	/	/	/
O=C(CN1CCN(Cc2ccccc2)CC1)N1CCCc2c1c(=O)oc1ccc(O)cc21	13	-10	i	8	82	16
CC(C)(C)n1ncc2c(=O)n(CC(=O)c3ccccc3)cnc21	93*	-4	i	55*	103	5
Cc1[nH]n(-c2ccccc2)c(=O)c1Sc1ccc(Cl)cc1	/	81*	/	/	72	39
Cc1cc(C)c(C(=O)COc2cccnc2[N+](=O)[O-])cc1C	/	89*	/	/	54	55*[fluorescence artefact?]
O=C(O)CCCC(=O)N1CCN(c2cccc(Cl)c2)CC1	-15	-1	i	-10	331*[fluorescence artefact?]	-10
Nc1ccc2oc(-c3ccccn3)nc2c1	36	5	i	23	88	0
O=C(COc1ccccc1)NCCCN1CCOCC1	/	/	i	/	/	/
O=[N+]([O-])c1ccc2oc(SCc3nc4ccccn4c3Br)nc2c1	/	/	i	/	/	/
O=C(Nc1ccc(-n2nncc2-c2ccco2)cc1)c1cc2ccccc2oc1=O	5	65*[fluorescence artefact?]	/	7	186	69*
COc1ccc(C(c2nnnn2CCc2ccccc2)N2CCN(C3CCCC3)CC2)cc1OC (configuration not stated)	7	93*[fluorescence artefact?]	i	-22	102	-1
O=c1c2c([nH]c3ccccc13)C(=C1CCCC1)CC2	-11	84*	i	-10	22	77*[fluorescence artefact?]
CCCCN(CCCC)S(=O)(=O)c1ccc(NC(=O)Cc2cccs2)cc1	/	67*	/	/	62	67*[fluorescence artefact?]
Cc1cccc(-n2nc3c(c2NC(=O)c2ccc(Br)o2)CSC3)c1	-19	0	/	-28	211*	1
Cc1nc2ncnn2c(N2CCN(C(=O)Cc3cccs3)CC2)c1C	5	85*[fluorescence artefact?]	i	5	27	90*[fluorescence artefact?]
Cc1cc(-c2ccccc2)n(-c2cc(N3CCOCC3)ncn2)n1	/	/	i	/	/	/
CN1CCc2c(sc3c2C(=O)NC(c2cccc(OC(=O)c4cccs4)c2)N3)C1 (configuration not stated)	58*	/	i	62*	/	/
SMILES	SF-1 act	ERb SRC1 inh	BAP1 block	RORa activator	ERa SRC1 pot	ERa SRC1 inh
Fc1ccccc1CSc1ncnc2c1oc1ccccc12	5	31	i	-29	213*[fluorescence artefact?]	28
N#Cc1c(SCC(N)=O)nc2c(c1-c1ccc(OCc3ccccc3)cc1)CCCC2	/	-7	/	/	+[fluorescence artefact?]	-13
Cc1nc(N)sc1-c1csc(Nc2ccccc2)n1	90*	7	i	50*	59	6
Cc1ccccc1Cn1c(CN2CCc3ccccc3C2)nc2c1c(=O)n(C)c(=O)n2C	-9	97*[fluorescence artefact?]	i	-16	109	3
O=C(C1CC1)N1CCN(c2nc3ccccc3s2)CC1	25	3	i	36	104	1
CCOc1ccccc1Nc1nc2ccccc2n2cnnc12	6	43	i	38	368*[fluorescence artefact?]	25
CCc1ccc(Nc2cc(=O)n(C3CCCCC3)c(=O)[nH]2)cc1	52*	-26	i	16	105	-20
O=C(Nc1ccc(-c2cn3ccsc3n2)cc1)C1COc2ccccc2O1 (configuration not stated)	57*	6	i	17	100	2
O=C(Nc1nnc(C2CCCCC2)s1)c1ccc(Br)s1	6	52*[fluorescence artefact?]	/	27	367*[fluorescence artefact?]	11
COc1cccc(-n2nnc3c(=O)n(Cc4ccc(F)cc4)cnc32)c1	7	-2	i	2	109	-2
Cc1ccc2c(COC(=O)C3=COCCO3)cc(=O)oc2c1	67*	0	i	38	144	6
N#CCc1ccc(NC(=O)Nc2cccc(Cl)c2)cc1	79*	-7	i	7	113	2
O=C(Nc1c2c(nn1-c1ccc(Cl)cc1)CSC2)c1ccc(Cl)cc1	/	/	i	/	/	/
O=C(Nc1sc2c(c1C(=O)N1CCCCC1)CCCC2)c1ccccc1	/	/	i	/	/	/
CC(C)Oc1ccc(C2C3=C(CC(C)(C)CC3=O)Nc3ccccc3N2C(=O)C(F)(F)F)cc1 (configuration not stated)	/	/	i	/	/	/
COc1ccc(NC(=O)COC(=O)c2ccc(N3CCCC3=O)cc2)cc1OC	-4	-8	i	-12	124	-3
COCc1nc(-c2ccc(-c3ccccc3)nc2OC)no1	32	-1	i	72*	104	0
COc1ccc(OC)c(NC(=O)COC(=O)c2ccc(-n3cnnn3)cc2)c1	1	9	i	7	110	35
Nc1nc(-c2ccco2)c(-c2ccco2)s1	-6	54*	i	-4	63	35
CCc1ccc(C2C(C#N)=C(N)SC(N)=C2C#N)s1	-4	10	i	10	99	-4
Cc1nc2ccc(C(=O)N3CCN(c4ccccn4)CC3)cc2s1	5	3	i	-5	105	-6
CCOC(=O)C(CC)Sc1nnc2c3cc(C)ccc3n(C)c2n1 (configuration not stated)	/	-8	/	/	83	9
O=C(Nc1ccccn1)C(O)c1ccccc1 (configuration not stated)	/	/	i	/	/	/
NC1=NC2(CCCCC2)n2c(nc3ccccc32)N1	6	3	i	-12	36	52*[fluorescence artefact?]
CC(=O)c1ccc(NC(=O)c2ccccc2Cl)cc1	/	/	i	/	/	/
CCCc1ccc(OCCNC(=O)C(C)N2C(=O)c3ccccc3C2=O)cc1 (configuration not stated)	/	/	i	/	/	/
Cc1cccc(Nc2ncc3c(n2)CC(C)CC3=O)c1 (configuration not stated)	72*	4	i	72*	116	-3
